The nature of data set [1]: folding enthalpy; higher = less favourable; fluorescence melt of hairpins on a sequencing array, two-state fit. To be noted: sodium 0.088 M. The gist of the method: (§1)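 In 50 mM Na-HEPES pH 8.0 containing 25 mM NaCl, hairpins from the library on a sequenced MiSeq flow cell were imaged for Cy3 fluorescence at 2.5 °C steps up to 60 °C, with Cy3 and quencher oligos annealed. After normalisation to pre-quench Cy3 and to control constructs, two-state fits with bootstrapping gave melting temperature and folding enthalpy. Four replicates were combined by inverse-variance weighting, and fitted temperatures were shifted up by 9.35 °C to match UV melts.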

Data set [2] is described as follows: melting temperature; fluorescence melt of hairpins on a sequencing array, two-state fit, raised by 9.35 °C to match UV melts. To be noted: sodium 0.088 M. The gist of the method:
as §1

As for GACAGGGGAAACTCTGTC (((((.(....).))))), the folding enthalpy in data set [1] was -35 kcal/mol. Moreover, the Tm in data set [2] worked out at 48.1 °C.
GGGTCCCGAAAGGGTCCC (((.(((....))).))): the folding enthalpy in data set [1] was -31 kcal/mol. For the same sequence, the Tm in data set [2] came to 64.9 °C.
As for GGGTTGACGAAAGTCCCC (((..(((....)))))), the folding enthalpy in data set [1] is -20.6 kcal/mol. Further, in data set [2], the Tm came to 42.5 °C.
GTTGTCGGAAACGACGAC ((.((((....)))).)): the folding enthalpy in data set [1] is -24.8 kcal/mol. Also, the Tm in data set [2] amounted to 55.1 °C.
For GATCCTAAGAGGATC ((((((...)))))), in that order: -29.6 kcal/mol and 53.8 °C.
For GGGAGGGGAAACTCTCCC (((((.(....).))))), the folding enthalpy in data set [1] was -31.4 kcal/mol. In addition, the Tm in data set [2] turned out to be 52 °C.
For the sequence GCGACGCGAAAGCGCAGC ((..(((....)))..)), the folding enthalpy in data set [1] was -15.5 kcal/mol. Besides, the Tm in data set [2] is 58.9 °C.
Turning to GCCGACGGAAACACCGGC ((((..(....)..)))), the folding enthalpy in data set [1] is -20.4 kcal/mol. Further, the Tm in data set [2] came to 43.9 °C.
In the case of GTTAGTGGAAACACTAAC (((((((....))))))), the folding enthalpy in data set [1] is -46.1 kcal/mol. In addition, the Tm in data set [2] stood at 54.7 °C.
Consider GCTGTGGGAAACCGCAGC ((((.((....)).)))), for which the folding enthalpy in data set [1] was -44.6 kcal/mol. In data set [2], the Tm is 60.7 °C.
Turning to GGTGGACGAAAGTCAACC (((.(((....))).))), in data set [1], the folding enthalpy is -40.3 kcal/mol. For the same sequence, the Tm in data set [2] came out at 56.6 °C.
For the sequence GTTTACGAAAGTACAAC ((((((....))).))), the folding enthalpy in data set [1] is -11.9 kcal/mol. Further, the Tm in data set [2] turned out to be 30.4 °C.
Regarding GGACATGGAAACACGTCC ((((.((....)).)))), the folding enthalpy in data set [1] is -30 kcal/mol. For the same sequence, the Tm in data set [2] is 42.7 °C.
In the case of GATCGTTCTGACGATC ((((((....)))))), the folding enthalpy in data set [1] is -44.4 kcal/mol. The Tm in data set [2] is 55.5 °C.
For GGGACCGAAAGGTCGCCC ((((((....)))..))), in data set [1], the folding enthalpy was -10.3 kcal/mol. Further, the Tm in data set [2] is 57.5 °C.
The like results for GCAGGGCCGAAAGGCTGC (((..(((....)))))) were, in that order, -14.3 kcal/mol and 55.3 °C.
As to GGAGAGGGAAACCCCTCC ((((.((....)).)))), in data set [1], the folding enthalpy was -28.6 kcal/mol. Further, the Tm in data set [2] is 45 °C.
GATCACGAAAGTGCTATC ((((((....)))..))): the folding enthalpy in data set [1] was -12.1 kcal/mol. For the same sequence, the Tm in data set [2] came out at 26.1 °C.
GAAAGCCGAAAGGCCTTC (((.(((....))).))): the folding enthalpy in data set [1] was -14.4 kcal/mol. In addition, the Tm in data set [2] amounted to 41.4 °C.
GGGTGAGGAAACTCGCTC (.(.(((....))).).): in data set [1], the folding enthalpy is -21.6 kcal/mol. For the same sequence, in data set [2], the Tm is 38.1 °C.
Consider CGTCCCGGAAACGGACG (((.(((....)))))), for which the folding enthalpy in data set [1] is -27.7 kcal/mol. For the same sequence, the Tm in data set [2] was 53.2 °C.
For GCGGGTCCGAAAGGACGC (((..(((....)))))), in that order: -11.3 kcal/mol and 52.5 °C.
On to GGGGACGAAAGTCATCCC ((((((....)))..))), for which the folding enthalpy in data set [1] is -12.6 kcal/mol. Moreover, the Tm in data set [2] amounted to 45.6 °C.
For GAGGACGAAAGTCGCCTC ((((((....)))..))), in data set [1], the folding enthalpy was -14.9 kcal/mol. Besides, in data set [2], the Tm was found to be 38.9 °C.
With GATCTTGTCGAAGATC ((((((....)))))), the folding enthalpy in data set [1] is -27.4 kcal/mol. Further, the Tm in data set [2] was 46.4 °C.
Regarding GGATTCGGAAACGGATTC (.((.((....)).)).), in data set [1], the folding enthalpy is -16.7 kcal/mol. Also, the Tm in data set [2] turned out to be 32.3 °C.
Turning to GAAAGTGGAAACACTTCC (.(((((....))))).), the folding enthalpy in data set [1] was -16.6 kcal/mol. Besides, the Tm in data set [2] amounted to 33.7 °C.
As to GAGGAGGGAAACCTCTTC ((.((((....)))).)), the folding enthalpy in data set [1] was -27.7 kcal/mol. In data set [2], the Tm is 47.8 °C.
For GAACTTGGAAACAAGTTC (((((((....))))))), in that order: -39 kcal/mol and 57.4 °C.
The like results for GGGACAGCGAAAGCTCCC (((..(((....)))))) were, in that order, -19 kcal/mol and 46.1 °C.
Consider GATCACATAGGTGATC ((((((....)))))), for which the folding enthalpy in data set [1] was -39.1 kcal/mol. In addition, in data set [2], the Tm amounted to 55.8 °C.
GCGGGAGTCCGC ((((....)))): in data set [1], the folding enthalpy is -23.6 kcal/mol. Also, the Tm in data set [2] was determined as 55.7 °C.
Consider GAAGGTGGAAACACCTTC (((((((....))))))), for which the folding enthalpy in data set [1] was -37.7 kcal/mol. The Tm in data set [2] is 64.6 °C.
The like results for GATCGGTTACCGATC ((((((...)))))) were, in that order, -36.1 kcal/mol and 59.3 °C.
With GATCCCAAGGGGATC ((((((...)))))), the folding enthalpy in data set [1] is -35.8 kcal/mol. The Tm in data set [2] stood at 66.6 °C.
As to CGGGGACGGAAACGTCCG (((..(((....)))))), in data set [1], the folding enthalpy is -7.9 kcal/mol. For the same sequence, the Tm in data set [2] came out at 50.2 °C.
Regarding GCGGATCCCCGC ((((....)))), in data set [1], the folding enthalpy is -23.3 kcal/mol. Also, in data set [2], the Tm was determined as 56.4 °C.

Source of the values: the array DNA melting data of Ke et al. (doi:10.1101/2024.01.08.574731).
